Measurements: ChEMBL document CHEMBL1833818, “Synthesis of phenanthroindolizidine alkaloids and evaluation of their antitumor activities and toxicities” (Bioorg Med Chem Lett, 2011)
pIC50: −log10 of the molar value.

Key:
Mus musculus [1] = assay: Toxicity in mouse Meth-A cells xenografted BALB/c mouse assessed as mortality at 50 mg/kg, iv; assay type: organism-based; set-up: dose 50 mg/kg, route intravenous; details: in vivo
Method in brief: (§1)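 Meth A sarcoma cells, 2.5 × 10⁵ per mouse, inoculated s.c. into 7-week-old male BALB/c mice, 5 per group. Samples were injected i.v. on days 1, 5 and 9. Tumours were excised and weighed on day 21 after inoculation. Mortality was recorded per group as deaths/5.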

Mus musculus [2] = assay: Toxicity in mouse Meth-A cells xenografted BALB/c mouse assessed as mortality at 25 mg/kg, iv; assay type: organism-based; set-up: dose 25 mg/kg, route intravenous; details: in vivo; method in brief: as §1
HCT-116 [3] = assay: Cytotoxicity against human HCT116 cells after 96 hrs by […] assay; assay type: functional, cell-based; details: HCT-116, 96 h
Method in brief: (§2)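 Exponentially growing cells seeded at 10³ cells/well; serially diluted compounds added next day, 96 h exposure. Tetrazolium reagent (2-(2-methoxy-4-nitrophenyl)-3-(4-nitrophenyl)-5-(2,4-disulfophenyl)-2H-tetrazolium) added, 1 h at 37 °C, absorbance 450 nm. IC50 = concentration inhibiting growth 50% versus solvent-treated cells.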

[4] = Antitumor activity against mouse Meth-A cells xenografted in BALB/c mouse assessed as tumor growth inhibition at 25 mg/kg, iv administered on day 1, 5, 9 and measured on day 21 post-implantation relative to control; assay type: functional; details: read-out: GI
Method in brief: (§3)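 Meth A sarcoma cells (2.5 × 10⁵/mouse) inoculated s.c. into 7-week-old male BALB/c mice, 5 per group; i.v. injection on days 1, 5 and 9. Tumors excised and weighed on day 21 post-inoculation; inhibition rate (%) = [1 − mean tumor weight treated/mean tumor weight control] × 100. Mortality also recorded.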

A549 = assay: Cytotoxicity against human A549 cells after 96 hrs by […] assay; assay type: functional, cell-based; details: A549, 96 h; method in brief: as §2
HT-29 = assay: Cytotoxicity against human HT-29 cells after 96 hrs by […] assay; assay type: functional, cell-based; details: HT-29, 96 h; method in brief: as §2
HCT-116 [5] = assay: Antitumor activity against human HCT116 cells xenografted in nude mouse assessed as tumor growth inhibition at 100 mg/kg, ip administered 10 times on days 1 to 5 and 8 to 12 measured on day 21 post-implantation relative to control; assay type: functional; details: HCT-116, ip, 504 h, route intraperitoneal, read-out: GI
Method in brief: (§4)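 HCT116 cells (2 × 10⁶/mouse) implanted s.c. in 6-week-old male nude mice; groups of 5 formed when estimated tumor volume reached about 100 mm³ (day 0). Dosing i.p. on days 1–5 and 8–12. Tumors excised and weighed day 21 after inoculation; inhibition rate (%) = [1 − mean tumor weight treated/mean tumor weight control] × 100.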

Mus musculus [6] = assay: Toxicity in human HCT116 cells xenografted nude mouse assessed as mortality at 100 mg/kg, ip; assay type: organism-based, HCT-116; set-up: dose 100 mg/kg, route intraperitoneal; details: in vivo
Method in brief: (§5)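 HCT116 cells, 2 × 10⁶ per mouse, implanted s.c. in 6-week-old male nude mice. Mice were grouped 5 per group once the estimated tumour volume reached about 100 mm³ (day 0). Samples were given i.p. 10 times, on days 1–5 and 8–12. Tumours were excised and weighed on day 21 after inoculation. Mortality was recorded per group.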

[7] = Antitumor activity against mouse Meth-A cells xenografted in BALB/c mouse assessed as tumor growth inhibition at 100 mg/kg, iv administered on day 1, 5, 9 and measured on day 21 post-implantation relative to control; assay type: functional; details: read-out: GI; method in brief: as §3
[8] = Antitumor activity against mouse Meth-A cells xenografted in BALB/c mouse assessed as tumor growth inhibition at 50 mg/kg, iv administered on day 1, 5, 9 and measured on day 21 post-implantation relative to control; assay type: functional; details: read-out: GI; method in brief: as §3
Mus musculus [9] = assay: Toxicity in mouse Meth-A cells xenografted BALB/c mouse assessed as mortality at 100 mg/kg, iv; assay type: organism-based; set-up: dose 100 mg/kg, route intravenous; details: in vivo; method in brief: as §1
Mus musculus [10] = assay: Toxicity in human HCT116 cells xenografted nude mouse assessed as mortality at 135 mg/kg, ip; assay type: organism-based, HCT-116; set-up: dose 135 mg/kg, route intraperitoneal; details: in vivo; method in brief: as §5
HCT-116 [11] = assay: Antitumor activity against human HCT116 cells xenografted in nude mouse assessed as tumor growth inhibition at 135 mg/kg, ip administered 10 times on days 1 to 5 and 8 to 12 measured on day 21 post-implantation relative to control; assay type: functional; details: HCT-116, ip, 504 h, route intraperitoneal, read-out: GI; method in brief: as §4
HCT-116 [12] = assay: Antitumor activity against human HCT116 cells xenografted in nude mouse assessed as tumor growth inhibition at 200 mg/kg, ip administered 10 times on days 1 to 5 and 8 to 12 measured on day 21 post-implantation relative to control; assay type: functional; details: HCT-116, ip, 504 h, route intraperitoneal, read-out: GI; method in brief: as §4
Mus musculus [13] = assay: Toxicity in human HCT116 cells xenografted nude mouse assessed as mortality at 200 mg/kg, ip; assay type: organism-based, HCT-116; set-up: dose 200 mg/kg, route intraperitoneal; details: in vivo; method in brief: as §5
[14] = Toxicity in human HCT116 cells xenografted nude mouse assessed as mortality at 6.25 mg/kg, ip; assay type: organism-based, HCT-116; set-up: dose 6.25 mg/kg, route intraperitoneal; details: in vivo, read-out: Activity; method in brief: as §5

| Compound | pIC50 (HCT-116 [3]) | pIC50 (A549) | pIC50 (HT-29) | also measured |
| --- | --- | --- | --- | --- |
| COc1cc2c3c(c4ccc(O)cc4c2cc1OC)[C@H](O)[C@@H]1CCCN1C3 [TYLOPHORIDICINE E] | 8.89 | 8.57 | 8.54 | Activity (Mus musculus [1]): Toxic; Activity (Mus musculus [2]): Non-toxic; inhibition in vivo at 25 mg/kg [4]: 30.6% |
| COc1cc2c3c(c4cccc(O)c4c2cc1OC)C[C@@H]1CCCN1C3 | 8.33 | 8.26 | 6.34 | – |
| COc1cc2c3c(c4ccc(O)cc4c2cc1OC)[C@H](O)[C@H]1CCCN1C3 | 6.17 | 6.09 | 6.03 | – |
| COc1cc2c3c(c4ccc(O)cc4c2cc1OC)[C@@H](O)[C@@H]1CCCN1C3 | 7.35 | 7.28 | 7.27 | – |
| COc1cc2c3c(c4ccc(O)cc4c2cc1OC)C[C@H]1CCCN1C3 | 7.22 | 7.24 | 6.80 | – |
| COc1ccc2c3c(c4cc(OC)c(OC)cc4c2c1)CN1CCC[C@H]1C3 | 7.38 | 7.36 | 7.35 | – |
| COc1cc2c3c(c4ccccc4c2cc1OC)C[C@@H]1CCCN1C3 | 7.30 | 7.31 | 7.24 | inhibition in vivo at 100 mg/kg (HCT-116 [5]): 21%; Activity (Mus musculus [6]): Non-toxic |
| CCOc1cc2c3c(c4ccc(O)cc4c2cc1OCC)C[C@@H]1CCCN1C3 | 7.41 | 7.37 | 7.09 | – |
| CCc1c2c(nc3ccc(OC(=O)N4CCC(N5CCCCC5)CC4)cc13)-c1cc3c(c(=O)n1C2)COC(=O)[C@]3(O)CC.Cl | – | – | – | Activity (Mus musculus [1]): Non-toxic; inhibition in vivo at 100 mg/kg [7]: 78.3%; inhibition in vivo at 50 mg/kg [8]: 46.2%; Activity (Mus musculus [9]): Non-toxic; Activity (Mus musculus [10]): Non-toxic; inhibition in vivo at 135 mg/kg (HCT-116 [11]): 77% |
| COc1cc2c3c(c4ccc(O)cc4c2cc1OC)[C@@H](O)[C@H]1CCCN1C3 | 7.49 | 7.51 | 7.43 | – |
| COc1cc2c3c(c4ccc(O)cc4c2cc1OC)C[C@@H]1CCCN1C3 | 9.30 | 9.22 | 8.74 | Activity (Mus musculus [1]): Non-toxic; Activity (Mus musculus [2]): Non-toxic; inhibition in vivo at 200 mg/kg (HCT-116 [12]): 48.7%; inhibition in vivo at 50 mg/kg [8]: 70.8%; inhibition in vivo at 100 mg/kg (HCT-116 [5]): 35.7%; Activity (Mus musculus [6]): Non-toxic; Activity (Mus musculus [13]): Non-toxic; inhibition in vivo at 25 mg/kg [4]: 46.9% |
| Oc1ccc2c3c(c4cc5c(cc4c2c1)OCO5)CN1CCC[C@H]1C3 | 6.42 | 6.41 | 6.06 | – |
| COc1cc2c3c(c4ccc(OC(C)=O)cc4c2cc1OC)C[C@@H]1CCCN1C3 | 8.70 | 8.55 | 8.46 | inhibition in vivo at 200 mg/kg (HCT-116 [12]): 34.7%; Activity (Mus musculus [13]): Non-toxic |
| COc1cc2c3c(c4cc(O)ccc4c2cc1OC)C[C@@H]1CCCN1C3 | 7.63 | 7.67 | 7.49 | – |
| COc1cc2c3c(c4ccc(F)cc4c2cc1OC)C[C@@H]1CCCN1C3 | 7.32 | 7.29 | 7.23 | mortality [14]: 10%; inhibition in vivo at 100 mg/kg (HCT-116 [5]): 30.7%; Activity (Mus musculus [6]): Non-toxic; Activity (Mus musculus [13]): Toxic |
| CCc1ccc2c3c(c4cc(OC)c(OC)cc4c2c1)CN1CCC[C@H]1C3 | 6.39 | 6.36 | 6.31 | – |
